Structures are written as SMILES.

Series [1] is described as follows: Plasma concentration in C57BL/6NCrlCrlj mouse at 10 mg/kg, po administered as single dose measured after 3 hrs by LC-MS/MS analysis. It counts as ADME, organism-based. A digest of the protocol: (§1)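 Male C57BL/6NCrlCrlj mice given a single 10 mg/kg oral dose as a suspension in 0.5% aqueous methylcellulose. At 1 or 3 h, under pentobarbital anesthesia, CSF was taken from the cisterna magna and then blood from the abdominal aorta (spun to plasma). Samples were acetonitrile-precipitated with deuterated internal standard and run by LC-MS/MS. Values are mean with SEM.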

Series [2] is described as follows: Plasma protein binding in C57BL/6N mouse at 10 mg/kg, po administered as single dose by equilibrium dialysis method. It counts as ADME, organism-based. The following applies: read-out: PPB (converted).
In series [3] the test system is Mus musculus. Nature of the series: Sleep promoting activity in C57BL/6NCrlCrlj mouse assessed as increase in non-REM sleep at 10 mg/kg, po administered immediately prior to beginning of dark cycle measured during first 3 hrs after drug administration by electroencephalogram/electromyogram analysis (reference value: 62.6 min). Type of series: functional. An outline of the steps:
(§2)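 Male C57BL/6NCrlCrlj mice implanted with EEG/EMG electrodes were dosed orally in 10% Cremophor EL, 5% DMSO in saline just before lights-off (ZT12) and recorded from ZT12 to ZT20. Group sizes were n=6 dosed and n=7 vehicle. Stages were scored by software with blinded visual confirmation; cumulative first-3-h times are mean with SEM. Dunnett's test was run after one-way ANOVA.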

For series [4], the system named is Mus musculus. Nature of the series: Sleep promoting activity in C57BL/6NCrlCrlj mouse assessed as increase in REM sleep at 10 mg/kg, po administered immediately prior to beginning of dark cycle measured during first 3 hrs after drug administration by electroencephalogram/electromyogram analysis (reference value: 0.6 min). Type of series: functional. A digest of the protocol:
as §2

Series [5] has as its target Voltage-gated inwardly rectifying potassium channel KCNH2 (Homo sapiens, UniProt Q12809). Nature of the series: Inhibition of human ERG.
Another series has as its target T1, Cytochrome P450 1A2 (Homo sapiens, UniProt P05177).
T1 sequence (P05177 whole entry): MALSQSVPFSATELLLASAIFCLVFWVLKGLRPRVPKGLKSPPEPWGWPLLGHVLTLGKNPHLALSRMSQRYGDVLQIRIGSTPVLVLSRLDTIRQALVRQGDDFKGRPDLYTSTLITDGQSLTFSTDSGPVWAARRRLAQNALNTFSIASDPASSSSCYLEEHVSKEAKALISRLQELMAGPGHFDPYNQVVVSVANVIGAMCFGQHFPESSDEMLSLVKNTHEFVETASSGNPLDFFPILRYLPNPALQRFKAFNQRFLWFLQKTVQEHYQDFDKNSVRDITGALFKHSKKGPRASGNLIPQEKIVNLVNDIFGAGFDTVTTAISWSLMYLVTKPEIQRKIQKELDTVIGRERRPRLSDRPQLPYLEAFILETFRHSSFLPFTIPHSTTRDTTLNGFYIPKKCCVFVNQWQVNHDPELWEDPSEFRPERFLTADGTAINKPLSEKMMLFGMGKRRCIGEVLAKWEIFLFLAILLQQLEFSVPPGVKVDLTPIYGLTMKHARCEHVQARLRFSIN
Nature of the series: Inhibition of CYP1A2 in human liver microsomes using phenacetin as susbtrate incubated for 30 mins prior to substrate addition for 10 mins by LC-MS/MS analysis. It counts as ADME.

For the next series, the target named is T2, Cytochrome P450 2C8 (Homo sapiens, UniProt P10632).
T2 sequence (P10632 whole entry): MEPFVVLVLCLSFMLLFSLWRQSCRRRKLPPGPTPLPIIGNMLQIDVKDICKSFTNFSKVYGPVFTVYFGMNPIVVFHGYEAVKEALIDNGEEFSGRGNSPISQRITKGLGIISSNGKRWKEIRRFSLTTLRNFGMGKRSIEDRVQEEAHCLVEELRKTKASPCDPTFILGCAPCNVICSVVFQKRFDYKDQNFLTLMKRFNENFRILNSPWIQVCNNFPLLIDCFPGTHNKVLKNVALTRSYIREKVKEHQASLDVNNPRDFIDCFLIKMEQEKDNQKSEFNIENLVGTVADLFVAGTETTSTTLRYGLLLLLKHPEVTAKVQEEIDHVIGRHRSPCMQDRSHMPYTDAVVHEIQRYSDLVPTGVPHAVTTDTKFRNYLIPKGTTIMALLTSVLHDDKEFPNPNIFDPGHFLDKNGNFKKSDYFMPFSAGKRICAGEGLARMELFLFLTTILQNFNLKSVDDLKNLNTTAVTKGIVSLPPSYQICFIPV
Nature of the series: Inhibition of CYP2C8 in human liver microsomes using rosiglitazone as susbtrate incubated for 30 mins prior to substrate addition for 10 mins by LC-MS/MS analysis. Type of series: ADME.

For series [6], the target named is T3, Orexin/Hypocretin receptor type 1 (Homo sapiens, UniProt O43613).
T3 sequence (O43613 whole entry): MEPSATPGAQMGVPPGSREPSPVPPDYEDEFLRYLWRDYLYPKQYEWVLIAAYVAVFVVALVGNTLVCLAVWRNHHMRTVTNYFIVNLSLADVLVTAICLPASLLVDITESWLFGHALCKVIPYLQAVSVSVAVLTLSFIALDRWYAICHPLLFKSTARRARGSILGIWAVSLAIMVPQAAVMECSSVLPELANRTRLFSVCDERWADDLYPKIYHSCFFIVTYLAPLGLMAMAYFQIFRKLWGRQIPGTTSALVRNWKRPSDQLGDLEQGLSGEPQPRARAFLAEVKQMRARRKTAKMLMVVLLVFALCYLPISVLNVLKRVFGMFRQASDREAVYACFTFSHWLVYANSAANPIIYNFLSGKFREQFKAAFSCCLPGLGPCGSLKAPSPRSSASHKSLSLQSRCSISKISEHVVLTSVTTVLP
Nature of the series: Binding affinity to human OX1R expressed in HEK-293 cells assessed as inhibition of orexin A-induced calcium accumulation by FLIPR assay. Type of series: cell-based, HEK293. An outline of the steps: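 HEK-293 cells expressing human OX1R, seeded at 16000 cells/well and grown overnight at 37 °C, then loaded with Calcium 4 dye in HEPES buffer with 0.1% BSA (1 h at 37 °C, 15 min at RT). Compound was equilibrated 30 min at RT before orexin-A was added. Fluorescence read at ex 480/em 540 nm on FDSS6000; response taken as peak/baseline ratio. Orexin-A EC50 was determined in each experiment.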

The nature of series [7]: Plasma clearance in C57BL/6NCrlCrlj mouse at 1 mg/kg, iv by LC-MS/MS analysis. Type of series: ADME, organism-based. A digest of the protocol: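 Male C57BL/6NCrlCrlj mice dosed intravenously at 1 mg/kg in 10% DMSO in water. Blood was taken from the tail vein at set time points and spun to plasma. Concentrations were measured by LC-MS/MS (MRM, positive mode) against a 1/x²-weighted standard curve with internal standard. Parameters came from noncompartmental analysis.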

The nature of series [8]: Oral bioavailability in C57BL/6NCrlCrlj mouse at 10 mg/kg by LC-MS/MS analysis. Type of series: ADME, organism-based. The settings on record: in vivo. An outline of the steps: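 Oral dose of 10 mg/kg in 10% Cremophor EL, 5% DMSO in saline; intravenous reference of 1 mg/kg in 10% DMSO in water; male C57BL/6NCrlCrlj mice. Tail-vein plasma was quantified by LC-MS/MS. F% = (mean AUC0–inf po/dose po)/(mean AUC0–inf iv/dose iv) × 100.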

A short description of series [9]: Plasma concentration in C57BL/6NCrlCrlj mouse at 10 mg/kg, po administered as single dose measured after 1 hr by LC-MS/MS analysis. Type of series: ADME, organism-based. An outline of the steps:
as §1

Voltage-gated inwardly rectifying potassium channel KCNH2, sequence (Q12809 whole entry): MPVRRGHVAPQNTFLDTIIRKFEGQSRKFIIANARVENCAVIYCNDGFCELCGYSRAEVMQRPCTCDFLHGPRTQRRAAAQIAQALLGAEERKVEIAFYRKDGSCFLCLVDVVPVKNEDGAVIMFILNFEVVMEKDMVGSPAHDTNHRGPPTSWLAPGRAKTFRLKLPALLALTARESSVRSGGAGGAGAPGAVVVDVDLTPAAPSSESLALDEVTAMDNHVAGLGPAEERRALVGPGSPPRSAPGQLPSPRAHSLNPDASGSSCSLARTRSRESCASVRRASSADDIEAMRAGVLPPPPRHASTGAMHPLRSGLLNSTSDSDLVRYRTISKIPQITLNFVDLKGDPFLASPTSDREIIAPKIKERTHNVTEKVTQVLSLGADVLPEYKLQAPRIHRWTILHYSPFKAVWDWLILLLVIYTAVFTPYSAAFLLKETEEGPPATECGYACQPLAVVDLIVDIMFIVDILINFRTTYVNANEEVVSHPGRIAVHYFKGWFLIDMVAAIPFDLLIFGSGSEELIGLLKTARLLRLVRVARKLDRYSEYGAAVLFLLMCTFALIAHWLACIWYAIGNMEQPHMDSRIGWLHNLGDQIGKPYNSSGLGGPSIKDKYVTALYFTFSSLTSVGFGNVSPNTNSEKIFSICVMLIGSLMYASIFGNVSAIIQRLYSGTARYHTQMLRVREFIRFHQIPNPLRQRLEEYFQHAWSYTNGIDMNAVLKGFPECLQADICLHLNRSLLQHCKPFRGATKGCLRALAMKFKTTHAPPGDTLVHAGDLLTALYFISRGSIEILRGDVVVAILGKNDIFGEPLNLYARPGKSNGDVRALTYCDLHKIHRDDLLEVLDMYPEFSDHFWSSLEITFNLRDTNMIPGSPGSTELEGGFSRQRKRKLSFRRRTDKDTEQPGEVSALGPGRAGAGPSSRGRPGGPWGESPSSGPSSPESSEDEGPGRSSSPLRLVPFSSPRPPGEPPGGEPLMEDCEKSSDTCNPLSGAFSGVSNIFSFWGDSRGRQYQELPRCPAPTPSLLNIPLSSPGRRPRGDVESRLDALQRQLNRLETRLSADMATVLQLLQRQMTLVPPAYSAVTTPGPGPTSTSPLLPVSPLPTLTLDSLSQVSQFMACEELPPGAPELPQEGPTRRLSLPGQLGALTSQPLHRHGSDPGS

For the molecule `Cc1ncc(OC[C@@]2(c3cccc(F)c3)C[C@H]2C(=O)Nc2ccc(F)cn2)c(C)n1` [LEMBOREXANT], in [1], the concentration at 3 h was determined as 0.158 µM. For the same molecule, the fraction unbound in [2] is 0.148. The values for the Time in the series with Mus musculus [3] and with Mus musculus [4] were 99.3 min and 3.6 min, respectively. Also, the IC50 in [5] was 6.1 µM; on Cytochrome P450 1A2 it was more than 20 µM; at Cytochrome P450 2C8, more than 20 µM. Further, in [6], the Ki was determined as 0.0057 µM. Besides, the clearance in series [7] was 1.06 L/h/kg. Besides, the bioavailability in series [8] came out at 18.5%. In addition, in series [9], the concentration at 1 h amounted to 0.633 µM.

The record behind these values is ChEMBL document CHEMBL3585325, “Discovery of (1R,2S)-2-{[(2,4-Dimethylpyrimidin-5-yl)oxy]methyl}-2-(3-fluorophenyl)-N-(5-fluoropyridin-2-yl)cyclopropanecarboxamide (E2006): A Potent and Efficacious Oral Orexin Receptor Antagonist” (J Med Chem, 2015).
